Hits are enriched below; roughly 4.4% of the tested compounds scored in any of these assays.
Tb MetRS inh = Trypanosoma brucei MetRS inhibition; purified T. brucei MetRS, ATP depletion, Kinase-Glo luminescence; inhibition, % at 11.9 µM; 360,000 compounds, 0.4% hits; AID 624268;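 active means inhibition above a per-plate cutoff of the control wells' mean inhibition plus 3 SD, cut at about 5.5% in these data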;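 further: 0% = DMSO wells median and 100% = median of wells with control inhibitor compound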
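assay system = parasite MetRS enzyme | timing = 15 min preincubation, 2 h reaction, all 25 °C | evaluation = percent inhibition relative to median high and low control wells | medium = HEPES buffer containing pyrophosphatase, BSA, spermine, DTT | compound = single dose, 11.9 µM final nominal, 0.9% final DMSO | detection = Kinase-Glo luminescence, ATP depletion format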
bovine MsrA act = bovine methionine sulfoxide reductase A activation; purified bovine MsrA, absorbance read-out; activation, % at 10.6 µM; 360,000 compounds, 0.3% hits; in the data active means activation above about 7.5%;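 further: 0% = vehicle and 100% = reference activator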
AI-2 QS modul = Vibrio harveyi AI-2 quorum sensing modulation; Vibrio harveyi JMH597 AI-2 luminescence/OD600 ratio, 9 h; active compounds read low; strain lacks LuxN and CqsS sensors; 0 = neutral-control median; activity change, % at 7.5 µM; 300,000 compounds, 0.4% hits; AID 2094; in the data active means activity change below about -75%, passing the limit was not always enough;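 further: luminescence divided by OD600 gain over 9 h not by final OD600 alone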
MsrA inhibitor = inhibits bovine methionine sulfoxide reductase A | purified bovine MsrA, absorbance read-out | inhibition, % at 15.5 µM | AID 651718 | 360,000 compounds, 0.75% hits; in the data active means inhibition above about 4.5%;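 further: 0% = vehicle wells with enzyme and 100% = reference inhibitor wells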
AHR activator = human AHR activation | P35869 | AHR-responsive luciferase reporter cells, luminescence | activation, % at 5 µM | 320,000 compounds, 2.5% hits; in the data active means activation above about 47%;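 further: 0% = vehicle wells and 100% = reference agonist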
HTR2A ag = activates the mouse 5-HT2A serotonin receptor; 360,000 compounds, 0.66% hits; P35363; CHO-K1 mHTR2A beta-arrestin complementation, luminescence; percent of 30 µM serotonin response; activation, % at 7.6 µM;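 active means activation above a run cutoff, the mean activation of all tested compounds plus 3 SD, cut at about 14% in these data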;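 further: 0% = plate median of compound wells and 100% = 30 µM serotonin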
AHR act confirm = human AHR activation, confirmation; shares compounds with AHR activator; human cells, AHR-responsive luciferase reporter, luminescence; activation, % at 9 µM; 2,300 compounds, 87% hits; AID 2845; in the data active means activation above about 49%;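 further: HepG2 hepatoma cells carrying a DRE-driven firefly luciferase reporter; 0% = vehicle wells and 100% = reference agonist wells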
PXR counter = activates human PXR in AHR activator counter-screen | shares compounds with AHR activator | cell-based PXR reporter, luciferase luminescence | activation, % at 11.6 µM | 2,300 compounds, 88% hits | AID 434939; in the data active means activation above about 11%;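 further: human hepatoma DPX-2 cells expressing full-length human PXR; 0% = DMSO and 100% = reference agonist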
* marks the source's active call; other numbers are inactive results; · = no result shown.

SMILES | Tb MetRS inh | bovine MsrA act | AI-2 QS modul | MsrA inhibitor | AHR activator | HTR2A ag | AHR act confirm | PXR counter
CCOc1ccc2[nH]c3c(NCC(C)C)ncnc3c2c1 | 1 | -1 | 10 | · | 100* | -2 | 101* | 49*
CCOC(=O)C1=CCN(S(=O)(=O)c2ccccc2F)C1c1ccc(Br)cc1 (stereo not drawn) | · | · | · | -1 | · | · | · | ·
CCN(CC)C(=O)C1=C(C)N(Cc2ccc(OC)cc2)C(=O)C(CC(=O)NCCCN(C)C)C1 (stereo not drawn) | -1 | -1 | · | 0 | · | -1 | · | ·
NC(=O)NCc1cccc(Cl)c1 | 0 | -3 | 14 | -1 | -1 | -2 | · | ·
COc1ccc2nnc(-c3ccc(C(F)(F)F)cc3)n2n1 | 0 | 0 | 9 | -1 | 81* | -7 | 105* | 18*
O=C1NC(=O)C(Cc2ccc(Cl)cc2)(c2ccccc2)N1 (stereo not drawn) | 0 | -1 | · | 0 | · | -1 | · | ·
Cc1ccc(-c2noc(-c3ccccc3Br)n2)cc1 | 0 | -6 | 4 | 1 | 126* | 2 | 120* | 18*
Cc1ccc(-c2csc(-c3ccncc3)n2)cc1 | 0 | -3 | 5 | 0 | 80* | 7 | 96* | 8
CCOC(=O)N1CCN(C(=O)C[C@H]2C[C@@]3(C(=O)OC)C(=C[C@H](C(C)C)O[C@@H]3C3CC3)N(Cc3ccccc3)C2=O)CC1 | · | · | · | -1 | · | · | · | ·
COc1ccc(C)c2sc(NNC(=O)COc3ccccc3)nc12 | · | · | 36 | · | 80* | · | 99* | 15*
CCOCc1nnc(NC(=O)COc2ccc3c(c2)OCO3)s1 | 0 | -3 | · | -1 | 26 | -2 | · | ·
COc1ccccc1NC(=O)CCCCCN1C(=O)c2cccc3cccc(c23)C1=O | 0 | 0 | · | 0 | 85* | 1 | -3 | 56*
COc1ccc(C(=O)CCC(=O)NC2=NCCS2)cc1 | 0 | 0 | 32 | 0 | 3 | 0 | · | ·
CCC(=O)Nc1c(C(=O)Nc2ccc3c(c2)OCCO3)oc2ccccc12 | 1 | -4 | 41 | 3 | 87* | -3 | 19 | 30*
Cc1c(C(=O)NCc2ccccc2CN2CCCC2)oc2ccc(F)cc12 | 0 | -1 | · | 0 | 124* | -16 | 112* | 76*
Cc1ccc(NC(=S)c2nc3ccccc3[nH]2)c(C)c1 | 0 | -4 | -6 | 1 | 94* | -2 | 84* | ·
NC1=NN=C(c2ccc3c(c2)OCCO3)CS1 | 0 | 0 | 5 | 0 | 87* | 0 | -6 | -2
Nc1nc(/C=C/c2cccnc2)nc(-c2ccccc2O)n1 | -1 | -6 | · | 0 | 28 | 3 | · | ·
CC1CC(C)CN(C(=S)Nc2ccc(OC(F)F)cc2)C1 (stereo not drawn) | 0 | -3 | 4 | -1 | 83* | 1 | 64* | 118*
CCOc1ccccc1Nc1nc(N)nc(CSc2nccc(C)n2)n1 | 0 | -4 | 28 | -1 | 81* | -1 | 70* | 60*
O=c1cc(-c2cccc([N+](=O)[O-])c2)[nH][nH]1 | -1 | -5 | 34 | -1 | 3 | 0 | · | ·
C=CCOC(=O)c1c(C)nc2cc3c(cc2c1C)OCO3 | 0 | 0 | 15 | 0 | 108* | -2 | 56* | 53*
Cc1occc1C(=O)N1CCN(c2ccccc2)CC1 | 0 | 1 | 12 | -1 | -3 | 0 | · | ·
O=C(Nc1ccc(Nc2ccccc2)cc1)c1cc([N+](=O)[O-])ccc1Cl | -1 | -1 | -22 | 1 | -5 | -5 | · | ·
NC(=O)c1ccc(-c2noc(-c3ccccc3F)n2)cc1 | 1 | -2 | · | 1 | -14 | 2 | · | ·
CCOc1ccc(N=NC2C(=O)N(C(N)=S)N=C2C)cc1 (stereo not drawn) | 2 | 1 | -5 | 2 | 118* | 2 | 124* | 22*

Screening data: PubChem, several laboratories
